{
  "source": "ChEMBL document CHEMBL3992558",
  "about": "“Benzimidazole inhibitors from the Niclosamide chemotype inhibit Wnt/β-catenin signaling with selectivity over effects on ATP homeostasis” (Bioorg Med Chem, 2017)",
  "key": {"Homo sapiens [1]": {"species_on_record": "Homo sapiens", "test": "Inhibition of Wnt/beta-catenin signaling (unknown origin) expressed in HEK293 cells assessed as inhibition of Wnt3A-stimulated beta-catenin response transcription at 10 uM after 6 hrs by TOPflash dual luciferase reporter gene assay relative to control", "type": "cell-based", "procedure,_shortened": "(§1)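 HEK293 cells stably carrying p8xTOPFlash and Renilla pRL-TK were seeded at confluency and given Wnt-3A conditioned medium (from L Wnt-3A cells) containing compound, 0.04–10 μM, or DMSO for 6 h. Lysates were read by dual-luciferase assay. The DMSO/Wnt3A signal was set as 100%, and curves were fit (mean ± SEM, n ≥ 3). Percent inhibition at 10 μM was reported where no IC50 could be fitted.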"}, "Homo sapiens [2]": {"species_on_record": "Homo sapiens", "test": "Inhibition of Wnt/beta-catenin signaling in human U2OS cells expressing GFP-fused Fzd1 assessed as GFP-Fzd1 internalization by measuring number of punctate formed at 12.5 uM after 6 hrs by confocal microscopic method", "type": "cell-based", "procedure,_shortened": "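U2OS cells stably expressing Frizzled1-GFP were plated in confocal dishes for 24 h, then treated with 12.5 μM compound in DMSO or DMSO for 6 h at 37°C and fixed in 4% paraformaldehyde. Confocal images (488-nm excitation) were read twice, blinded, and punctate was scored versus control on a 0–5 scale (0, 1, 3, 5).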"}, "HEK293 (Homo sapiens)": {"tested_on": "HEK293 (Homo sapiens)", "test": "Effect on ATP homeostasis in human HEK293 cells assessed as reduction in ATP level after 3 hrs in absence of glucose by ATP bioluminescent assay", "settings": "HEK293, 3 h"}, "Homo sapiens [3]": {"species_on_record": "Homo sapiens", "test": "Inhibition of Wnt/beta-catenin signaling in human HCT116 cells assessed as downregulation of survivin protein expression at 5 uM after 18 hrs by Western blot method", "type": "cell-based", "procedure,_shortened": "(§2)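 HCT-116 (McCoy's 5A) or SW480 (MEM) cells, each with 10% FBS, were grown 48 h on poly-D-lysine-coated wells to 60–80% confluency. Fresh medium with compound or DMSO (0.1% final) was added for 18 h. Cytosolic fractions (β-catenin, Axin2) were isolated with hypotonic buffer, or whole cells were lysed in Laemmli buffer (c-Myc, Cyclin D1, Survivin). Immunoblots used β-actin as loading control.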"}, "Homo sapiens [4]": {"species_on_record": "Homo sapiens", "test": "Inhibition of Wnt/beta-catenin signaling in human HCT116 cells assessed as downregulation of Cyclin D1 protein expression at 5 uM after 18 hrs by Western blot method", "type": "cell-based", "procedure,_shortened": "as §2"}, "Homo sapiens [5]": {"species_on_record": "Homo sapiens", "test": "Inhibition of Wnt/beta-catenin signaling in human HCT116 cells assessed as downregulation of cytosolic beta-catenin protein expression at 5 uM after 18 hrs by Western blot method", "type": "cell-based", "procedure,_shortened": "as §2"}, "Homo sapiens [6]": {"species_on_record": "Homo sapiens", "test": "Inhibition of Wnt/beta-catenin signaling in human SW480 cells assessed as downregulation of cytosolic Axin2 protein expression at 5 uM after 18 hrs by Western blot method", "type": "cell-based", "procedure,_shortened": "as §2"}, "Homo sapiens [7]": {"species_on_record": "Homo sapiens", "test": "Inhibition of Wnt/beta-catenin signaling (unknown origin) expressed in HEK293 cells assessed as inhibition of Wnt3A-stimulated beta-catenin response transcription at 0.31 uM after 6 hrs by TOPflash dual luciferase reporter gene assay relative to control", "type": "cell-based", "procedure,_shortened": "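HEK293 cells stably carrying p8xTOPFlash and a Renilla luciferase control (pRL-TK), grown in MEM with 10% FBS and 1ug/mL puromycin. Cells were seeded at confluence, then given Wnt-3A conditioned medium (from L Wnt-3A cells) with compound (0.04 to 10μM) or DMSO for 6 h. Lysates were read by dual luciferase, with the Wnt3A + DMSO signal set as 100%.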"}, "Homo sapiens [8]": {"species_on_record": "Homo sapiens", "test": "Inhibition of Wnt/beta-catenin signaling in human SW480 cells assessed as downregulation of c-Myc protein expression at 5 uM after 18 hrs by Western blot method", "type": "cell-based", "procedure,_shortened": "as §2"}, "Homo sapiens [9]": {"species_on_record": "Homo sapiens", "test": "Inhibition of Wnt/beta-catenin signaling in human SW480 cells assessed as downregulation of survivin protein expression at 5 uM after 18 hrs by Western blot method", "type": "cell-based", "procedure,_shortened": "as §2"}, "Homo sapiens [10]": {"species_on_record": "Homo sapiens", "test": "Inhibition of Wnt/beta-catenin signaling in human HCT116 cells assessed as downregulation of c-Myc protein expression at 5 uM after 18 hrs by Western blot method", "type": "cell-based", "procedure,_shortened": "as §2"}, "Homo sapiens [11]": {"species_on_record": "Homo sapiens", "test": "(§3) Inhibition of Wnt/beta-catenin signaling (unknown origin) expressed in HEK293 cells assessed as inhibition of Wnt3A-stimulated beta-catenin response transcription after 6 hrs by TOPflash dual luciferase reporter gene assay", "type": "cell-based", "procedure,_shortened": "as §1"}, "[12]": {"test": "as §3", "type": "cell-based", "settings": "Homo sapiens, HEK293, 6 h", "procedure,_shortened": "as §1"}, "Homo sapiens [13]": {"species_on_record": "Homo sapiens", "test": "Inhibition of Wnt/beta-catenin signaling in human SW480 cells assessed as downregulation of cytosolic beta-catenin protein expression at 5 uM after 18 hrs by Western blot method", "type": "cell-based", "procedure,_shortened": "as §2"}, "Homo sapiens [14]": {"species_on_record": "Homo sapiens", "test": "Inhibition of Wnt/beta-catenin signaling in human HCT116 cells assessed as downregulation of cytosolic Axin2 protein expression at 5 uM after 18 hrs by Western blot method", "type": "cell-based", "procedure,_shortened": "as §2"}, "Homo sapiens [15]": {"species_on_record": "Homo sapiens", "test": "Inhibition of Wnt/beta-catenin signaling in human SW480 cells assessed as downregulation of Cyclin D1 protein expression at 5 uM after 18 hrs by Western blot method", "type": "cell-based", "procedure,_shortened": "as §2"}, "HCT-116 [16]": {"tested_on": "HCT-116", "test": "Effect on ATP homeostasis in human HCT116 cells assessed as reduction in ATP level at 2 uM after 3 hrs in glucose supplemented media by ATP bioluminescent assay", "settings": "hct-116, 3 h"}, "HCT-116 [17]": {"tested_on": "HCT-116", "test": "Effect on ATP homeostasis in human HCT116 cells assessed as reduction in ATP level at 0.5 to 2 uM after 3 hrs in glucose supplemented media by ATP bioluminescent assay", "type": "ADME, cell-based", "settings": "hct-116, 3 h", "procedure,_shortened": "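HCT-116 cells attached overnight on poly-D-lysine plates, then treated 3 h at 37°C in DMEM with 2mM sodium pyruvate, 2mM L-glutamine and 5mM glucose (0.1% final DMSO). ATP was read by luciferase bioluminescence after lysis with Somatic Cell ATP Releasing Reagent, normalized to DMSO control.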"}, "HCT-116 [18]": {"tested_on": "HCT-116", "test": "Effect on ATP homeostasis in human HCT116 cells assessed as reduction in ATP level at 0.31 uM after 3 hrs in absence of glucose by ATP bioluminescent assay", "type": "ADME, cell-based", "settings": "hct-116, 3 h"}, "HCT-116 [19]": {"tested_on": "HCT-116", "test": "Effect on ATP homeostasis in human HCT116 cells assessed as reduction in ATP level after 3 hrs in absence of glucose by ATP bioluminescent assay", "type": "ADME, cell-based", "procedure,_shortened": "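HCT-116 cells attached overnight on poly-D-lysine plates in McCoy's 5A/10% FBS, then switched to glucose-free DMEM with 2mM sodium pyruvate and 2mM L-glutamine containing compound (0.1% final DMSO). After 3 h at 37°C, 5% CO2, cells were lysed in Somatic Cell ATP Releasing Reagent and ATP was read by luciferase bioluminescence, normalized to DMSO control.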"}},
  "note": "Calls of active or inactive are those of the source. The calls are words filed in the database; no cut-off is given here.",
  "data": [
    {"smiles": "O=S(=O)(Nc1ccccc1-c1nc2cc(C(F)(F)F)ccc2[nH]1)c1c(F)cccc1F", "values": [
      {"measurement": "inhibition", "setting": "Homo sapiens [1]", "value": 8, "unit": "%"},
      {"measurement": "Activity", "setting": "Homo sapiens [2]", "value": 0}
    ]},
    {"smiles": "O=[N+]([O-])c1ccc2nc(-c3cc(Cl)ccc3O)[nH]c2c1", "values": [
      {"measurement": "EC50", "setting": "HEK293 (Homo sapiens)", "value": 2900, "unit": "nM"},
      {"measurement": "inhibition", "setting": "Homo sapiens [3]", "value": "Active"},
      {"measurement": "inhibition", "setting": "Homo sapiens [4]", "value": "Active"},
      {"measurement": "inhibition", "setting": "Homo sapiens [5]", "value": "Active"},
      {"measurement": "inhibition", "setting": "Homo sapiens [6]", "value": "Active"},
      {"measurement": "inhibition", "setting": "Homo sapiens [7]", "value": 40, "unit": "%"},
      {"measurement": "inhibition", "setting": "Homo sapiens [8]", "value": "Active"},
      {"measurement": "inhibition", "setting": "Homo sapiens [9]", "value": "Active"},
      {"measurement": "inhibition", "setting": "Homo sapiens [10]", "value": "Active"},
      {"measurement": "inhibition", "setting": "Homo sapiens [11]", "value": "Dose-dependent effect"},
      {"measurement": "IC50", "setting": "[12]", "value": "360 to 480", "unit": "nM"},
      {"measurement": "inhibition", "setting": "Homo sapiens [13]", "value": "Active"},
      {"measurement": "inhibition", "setting": "Homo sapiens [14]", "value": "Active"},
      {"measurement": "Activity", "setting": "Homo sapiens [2]", "value": 3},
      {"measurement": "inhibition", "setting": "Homo sapiens [15]", "value": "Active"}
    ]},
    {"smiles": "CS(=O)(=O)Nc1ccccc1-c1nc2cc([N+](=O)[O-])ccc2[nH]1", "values": [
      {"measurement": "inhibition", "setting": "Homo sapiens [1]", "value": 50, "unit": "%"},
      {"measurement": "Activity", "setting": "Homo sapiens [2]", "value": 0}
    ]},
    {"smiles": "N#CC(C#N)=NNc1ccc(OC(F)(F)F)cc1", "values": [
      {"measurement": "Activity", "setting": "HCT-116 [16]", "value": "Toxic"}
    ]},
    {"smiles": "O=[N+]([O-])c1ccc2nc(-c3ccccc3O)[nH]c2c1", "values": [
      {"measurement": "IC50", "setting": "[12]", "value": 4440, "unit": "nM"},
      {"measurement": "Activity", "setting": "Homo sapiens [2]", "value": 0}
    ]},
    {"smiles": "CCCCCC[C@H]1C(=O)O[C@H](C)[C@H](NC(=O)c2cccc(NC=O)c2O)C(=O)O[C@@H](C)[C@@H]1OC(=O)CC(C)C", "note": "[ANTIMYCIN A]", "values": [
      {"measurement": "Activity", "setting": "HCT-116 [16]", "value": "Toxic"}
    ]},
    {"smiles": "Cc1ccc(O)c(-c2nc3cc([N+](=O)[O-])ccc3[nH]2)c1", "values": [
      {"measurement": "Activity", "setting": "HCT-116 [17]", "value": "Non-Toxic"},
      {"measurement": "IC50", "setting": "[12]", "value": 1690, "unit": "nM"},
      {"measurement": "Activity", "setting": "Homo sapiens [2]", "value": 0}
    ]},
    {"smiles": "Cc1ccc(S(=O)(=O)Nc2ccccc2-c2nc3cc([N+](=O)[O-])ccc3[nH]2)cc1", "values": [
      {"measurement": "inhibition", "setting": "Homo sapiens [1]", "value": 53, "unit": "%"},
      {"measurement": "Activity", "setting": "Homo sapiens [2]", "value": 0}
    ]},
    {"smiles": "O=[N+]([O-])c1ccc2[nH]c(-c3cc(Cl)ccc3O)nc2c1", "values": [
      {"measurement": "Activity", "setting": "HCT-116 [17]", "value": "Non-Toxic"},
      {"measurement": "Activity", "setting": "HCT-116 [18]", "value": "Non-Toxic"},
      {"measurement": "Activity", "setting": "HCT-116 [19]; human, hct-116, 3 h", "value": "Dose-dependent effect"}
    ]},
    {"smiles": "Oc1ccc(Cl)cc1-c1nc2ccccc2[nH]1", "values": [
      {"measurement": "IC50", "setting": "[12]", "value": 2670, "unit": "nM"},
      {"measurement": "Activity", "setting": "Homo sapiens [2]", "value": 0}
    ]},
    {"smiles": "Cc1ccc(S(=O)(=O)Nc2ccc(Cl)cc2-c2nc3cc(C(F)(F)F)ccc3[nH]2)cc1", "values": [
      {"measurement": "IC50", "setting": "[12]", "value": 3200, "unit": "nM"},
      {"measurement": "Activity", "setting": "Homo sapiens [2]", "value": 0}
    ]},
    {"smiles": "O=[N+]([O-])c1ccc2nc(-c3cc(Cl)cc(Cl)c3O)[nH]c2c1", "values": [
      {"measurement": "Activity", "setting": "HCT-116 [17]", "value": "Toxic"},
      {"measurement": "IC50", "setting": "[12]", "value": 1540, "unit": "nM"},
      {"measurement": "Activity", "setting": "Homo sapiens [2]", "value": 2},
      {"measurement": "IC50", "setting": "HCT-116 [19]; Homo sapiens, HCT-116, 3 h", "value": "< 250", "unit": "nM"}
    ]}
  ]
}
